Experimental data taken from the RNAGym collection of RNA variant scans (doi:10.1126/science.aae0568).
This sample holds only a part of the variants without activity.

B1: tRNA (parent)
chain: GUUCCGUUGGCGUAAUGGUAACGCGUCUCCCUCCUAAGGAGAAGACUGCGGGUUCGAGUCCCGUACGGAACG

Variants of: B1
Assay: yeast fitness relative to wild type (ratio to wild type); higher = fitter; tRNA-Arg(CCU), competitive growth, 37 C, YPD
Procedure, shortened: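 Variants of the tRNA-Arg(CCU) gene were chemically synthesised with a 3% per-site mutation rate across 69 sites and placed at the native genomic locus in Saccharomyces cerevisiae. Six parallel replicates of the pooled strains were competed in YPD at 37°C for 24 hours, and gene amplicons from the start and end populations were read by 100-nucleotide paired-end sequencing. Darwinian fitness relative to wild type was derived from changes in genotype frequencies. Genotypes required ≥ 100 starting reads, and estimates < 0.5 were set to 0.5.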

Row | Variant | yeast fitness
1 | U19A C55G A57G | 0.5
2 | U19A C24U G38A U54C A69C | ≤ 0.5
3 | U19C C49A C62A | ≤ 0.5
4 | U19C A37G | 0.784
5 | U19C A37U | 1.08
6 | U19C A37C | 0.658
7 | U19C A36C G58C | ≤ 0.5
8 | U19C G41C A70U | 0.671
9 | U19C G44C | 1
10 | U19C G67U A69G | 0.751
11 | U19C U26A | 0.945
12 | U19C G48A | 1.04
13 | U19C A20C A21U C55U A65U | ≤ 0.5
14 | U19A U47A | 0.837
15 | U19A U47C | 0.925
16 | U19C A70G | 0.982
17 | U19C C24G A37U U47A A57G | ≤ 0.5
18 | U19C A21U C31U A42G A43U | 0.929
19 | U19C C27A C30G U54A G56A | 0.671
20 | U19C G25C A37G | 0.6
21 | U19C A36C G39A C62G | ≤ 0.5

Row | Variant | yeast fitness
22 | U19C C22G C24A G39C A45U | 0.572
23 | U19C C22G C24A G39C A45C | 0.916
24 | U19A C27U U59A A65C G67U | 0.575
25 | U19A G25C C33A A37G | ≤ 0.5
26 | U19C C24U G51A | 0.66
27 | U19A C24U G25C C49U | ≤ 0.5
28 | U19C C46G A69U | 0.803
29 | U19C G41A | 0.899
30 | U19A U47C C66U | 0.751
31 | U19C A21U A43C C49U | 0.547
32 | U19C C31G C66G | ≤ 0.5
33 | U19C C29G C33G G41C C66U | ≤ 0.5
34 | U19A C27U A45C G63A | 0.729
35 | U19A C30A A43G | ≤ 0.5
36 | U19A U47G G50A | 0.55
37 | U19C A65U G68A | 0.534
38 | U19C A20C C33U U35A C49A | 0.539
39 | U19C A21C G51A G58A | ≤ 0.5
40 | U19C G50A C61U | ≤ 0.5
41 | U19A U26A C66A | 0.585
42 | U19C C27G | 0.579

Row | Variant | yeast fitness
43 | U19C C27U | 1.08
44 | U19C C24G U35C A37U U47A | ≤ 0.5
45 | U19C A42U G68C | ≤ 0.5
46 | U19A C29G A42C C46A C49G | ≤ 0.5
47 | U19C C29G U47A | ≤ 0.5
48 | U19C G56C | 0.67
49 | U19A C30A A65G | 0.673
50 | U19C C33G A36U G44A | ≤ 0.5
51 | U19C C29U C34A | ≤ 0.5
52 | U19A C60U | 0.819
53 | U19A C60A | 0.623
54 | U19A C24G C27U C30A G52C G56A | ≤ 0.5
55 | U19A C24G C27G C31G C34G A37C A57G C61G | 0.576
56 | U19C C22G G25C C33U G39C C62G | ≤ 0.5
57 | U19A C29U | 0.76
58 | U19A C29A | 0.712
59 | U19A C29G | 0.685
60 | U19A G44C G67C | 0.639
61 | U19A C29G C33U U47A G51A C61U | ≤ 0.5
62 | U19A C22U U32C C46U | ≤ 0.5
63 | U19A C27U C66U | 0.786

Row | Variant | yeast fitness
64 | U19A C55A C61U | ≤ 0.5
65 | U19C A20U A57G | 0.695
66 | U19C G38C G44C C46A G68C | ≤ 0.5
67 | U19A U47A G58C | 0.602
68 | U19A C24U C33U C49U | ≤ 0.5
69 | U19A C22U | 0.709
70 | U19A C31U U53A | ≤ 0.5
71 | U19A G50U | 0.817
72 | U19C A42G | 0.774
73 | U19C A42C | 1.06
74 | U19C C27A G50C | 0.577
75 | U19A G23C | 0.549
76 | U19A G50A A57C | 0.516
77 | U19C G23A A37C A65G | ≤ 0.5
78 | U19C C27U C29G C34A A42C A69C | ≤ 0.5
79 | U19C A43G A69U | 1.05
80 | U19C G25C U54C C61G | ≤ 0.5
81 | U19C C34U C49A G56C C62A A65C | ≤ 0.5
82 | U19C C24U A40C | 0.663
83 | U19C C27G C29A C33A A43C | ≤ 0.5
84 | U19C A45U C46U A57U | ≤ 0.5
